Consider three compounds from ChEMBL document CHEMBL1142099, “Paecilodepsipeptide A, an antimalarial and antitumor Cyclohexadepsipeptide from the insect pathogenic fungus Paecilomyces cinnamomeus BCC 9616” (J Nat Prod, 2007).

Activity calls are given as the source filed them. The calls are words filed in the database; no cut-off is given here.

For one data set, the system named is Plasmodium falciparum. Put plainly: Antimalarial activity against Plasmodium falciparum K1. Format: functional, organism-based. Summed up: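 P. falciparum K1 (multidrug-resistant strain) tested by microculture radioisotope technique; IC50 determined. Dihydroartemisinin used as reference standard.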
A further data set deals with Vero. Kind of data set: Cytotoxicity against African green monkey Vero cells upto 67 uM. Format: cell-based. To be noted: chlorocebus sabaeus. Summed up:
(§1)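 Colorimetric cytotoxicity assay on KB (oral human epidermoid carcinoma), BC (human breast cancer) and Vero (African green monkey kidney fibroblast) cells; IC50 determined, Vero tested up to 67 µM (50 µg/mL). Ellipticine used as reference standard.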

Data set [1] can be described thus: Cytotoxicity against human BC cells. As to conditions: for Activity: human, bc. Format: cell-based. Summed up:
as §1

Another data set relates to KB. Put plainly: Cytotoxicity against human KB cells. Format: cell-based. To be noted: for Activity: human, kb. Summed up:
as §1

Take `CC(C)=CCOc1ccc(C[C@@H](NC(=O)[C@@H](C)NC(=O)[C@@H](Cc2ccc(O)cc2)NC(=O)CNC(=O)[C@H](C)NC(=O)[C@@H](O)Cc2ccccc2)C(=O)O)cc1` [PAECILODEPSIPEPTIDE B]: in the data set with Plasmodium falciparum, the result was inactive. The Activity entry (in the data set with Vero; in data set [1]; with KB) was “Not Active” in each case.
Take `CC(C)=CCOc1ccc(C[C@H]2NC(=O)[C@@H](C)NC(=O)[C@@H](Cc3ccc(O)cc3)NC(=O)CNC(=O)[C@H](C)NC(=O)[C@H](Cc3ccccc3)OC2=O)cc1` [PAECILODEPSIPEPTIDE A]: the IC50 in the data set on Plasmodium falciparum came to 4.9 µM; in data set [1] (Homo sapiens, BC) it was 6.6 µM; in the data set on KB (Homo sapiens, KB), 5.9 µM. The Activity result with Vero was “Not Active”.
Take `COC(=O)[C@@H](Cc1ccc(OCC=C(C)C)cc1)NC(=O)[C@@H](C)NC(=O)[C@@H](Cc1ccc(O)cc1)NC(=O)CNC(=O)[C@H](C)NC(=O)[C@@H](O)Cc1ccccc1` [PAECILODEPSIPEPTIDE C]: the outcome in the data set with Plasmodium falciparum was inactive. Besides, the Activity entry (in the data set with Vero; in data set [1]; with KB) was “Not Active” throughout.

The term IC50 denotes the concentration that inhibits the measured activity by half.
